Assay results from ChEMBL document CHEMBL3792381, “Amine-free melanin-concentrating hormone receptor 1 antagonists: Novel 1-(1H-benzimidazol-6-yl)pyridin-2(1H)-one derivatives and design to avoid CYP3A4 time-dependent inhibition” (Bioorg Med Chem, 2016).
≈ marks a conversion by molar mass, not a printed value. Calls of active or inactive are those of the source. The rule behind the calls is not given here.

What was measured:
[1] = biological target: Melanin-concentrating hormone receptor 1 (Rattus norvegicus, UniProt P97639); assay: Displacement of [125I]-MCH(4-19) from rat MCHR1 expressed in CHO cell membranes after 1 hr by liquid scintillation counting
Sequence of Melanin-concentrating hormone receptor 1 (Rattus norvegicus, UniProt P97639) (P97639 whole entry): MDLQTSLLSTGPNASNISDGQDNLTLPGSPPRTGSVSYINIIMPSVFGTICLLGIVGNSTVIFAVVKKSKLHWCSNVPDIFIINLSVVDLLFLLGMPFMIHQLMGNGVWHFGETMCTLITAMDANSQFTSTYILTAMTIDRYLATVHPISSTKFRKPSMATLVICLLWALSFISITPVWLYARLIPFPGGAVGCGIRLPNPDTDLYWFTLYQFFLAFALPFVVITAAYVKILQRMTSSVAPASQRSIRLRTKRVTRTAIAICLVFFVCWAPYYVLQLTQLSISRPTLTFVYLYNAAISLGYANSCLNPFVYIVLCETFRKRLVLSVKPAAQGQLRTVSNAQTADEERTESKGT
Outline: (§1)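 Membranes from CHO cells stably expressing human or rat MCHR1, prepared by homogenization and 100,000×g centrifugation, in 20 mM Tris-HCl pH 7.5 with 5 mM EDTA and protease inhibitors. Incubated with test compound and [125I]-MCH(4–19) for 1 h at room temperature. Filtered on PEI-treated GF/C filters and counted by scintillation. Nonspecific binding defined with cold MCH(1–19). IC50 from duplicate experiment.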

[2] = biological target: T1, Melanin-concentrating hormone receptor 1 (Homo sapiens, UniProt Q99705); assay: Displacement of [125I]-MCH(4 to 19) from human MCHR1 expressed in CHO cell membranes after 1 hr by liquid scintillation counting; outline: as §1
T1 sequence (Q99705 whole entry): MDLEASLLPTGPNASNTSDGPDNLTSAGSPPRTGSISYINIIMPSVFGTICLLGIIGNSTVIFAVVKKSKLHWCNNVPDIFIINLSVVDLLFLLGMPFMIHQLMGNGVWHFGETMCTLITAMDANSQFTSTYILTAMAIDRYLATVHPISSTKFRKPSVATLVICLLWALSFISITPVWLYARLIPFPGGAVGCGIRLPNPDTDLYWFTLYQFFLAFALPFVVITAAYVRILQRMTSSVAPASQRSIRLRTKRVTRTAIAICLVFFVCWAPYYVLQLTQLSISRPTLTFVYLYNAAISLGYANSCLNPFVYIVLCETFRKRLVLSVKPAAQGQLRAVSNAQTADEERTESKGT

[3] = tested on: Rattus norvegicus; assay: Anorectic effect in DIO-F344/Jcl rat assessed as cumulative food intake at 1 mg/kg, po dosed for 2 weeks and measured every 2 or 3 days relative to vehicle control; format: functional
Outline: (§2)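 Male DIO-F344 rats (41 weeks old), on high-fat diet D12451 from 5 weeks of age, singly housed, given powder high-fat diet, habituated to oral dosing with tap water, grouped by day-0 food intake and body weight. Oral gavage once daily, suspended in 0.5% methylcellulose at 2 mL/kg, 1–3 h before dark onset, for 2 weeks (n = 5 or 6). Body weight taken before dosing, expressed as % of initial. Food intake every 2 or 3 days. Vehicle-treated and sibutramine-treated groups included.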

[4] = tested on: Rattus norvegicus; assay: Antiobesity activity in DIO-F344/Jcl rat assessed as reduction in body weight at 1 mg/kg, po dosed for 2 weeks and measured every 2 or 3 days relative to vehicle control; format: functional; parameters: scale not given: the % may be the effect or the level left; outline: as §2
[5] = tested on: Rattus norvegicus; assay: Antiobesity activity in DIO-F344/Jcl rat assessed as reduction in body weight at 10 mg/kg, po dosed for 2 weeks and measured every 2 or 3 days relative to vehicle control; format: functional; parameters: scale not given: the % may be the effect or the level left
Outline: (§3)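 DIO-F344 rats, 41 weeks old, habituated and grouped as for the 2-day study. Dosed orally once daily for 2 weeks in 0.5% methylcellulose at 2 mL/kg, 1–3 h before dark onset, after weighing; n = 5 or 6. Food intake measured every 2 or 3 days; body weight change expressed as percent of initial weight; sibutramine was the positive control.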

[6] = tested on: Rattus norvegicus; assay: Anorectic effect in DIO-F344/Jcl rat assessed as inhibition of food intake at 10 mg/kg, po administered 2 hrs before onset of dark period for 2 days; format: functional; parameters: scale not given: the % may be the effect or the level left
Outline: (§4)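 Male DIO-F344/Jcl rats, 45 weeks old, on high-fat diet from 5 weeks of age, singly housed on powdered high-fat diet and habituated to oral dosing with tap water. Grouped by day-0 food intake and body weight. Dosed orally once daily, suspended in 0.5% methylcellulose at 2 mL/kg, 2 h before dark onset, for 2 days; n = 6. Cumulative 2-day food intake is expressed relative to the vehicle group.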

[7] = biological target: T1, Melanin-concentrating hormone receptor 1; assay: Antagonist activity at human MCHR1 expressed in CHO cells assessed as change in MCH(4 to 19)-stimulated Ca2+ concentration by Ca2+ mobilization assay; format: functional, cell-based
Outline: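 CHO dhfr− cells stably transfected with human MCHR1 (clone 4), seeded at 20000 cells/well and cultured about 24 h. Loaded with Fluo4 calcium dye for 30 min at 37 °C. Test compound in 10 mM HEPES pH 7.4 buffer with 0.1% BSA added, then MCH(4–19) at 2 nM final. Fluorescence read every 2 s; inhibition rate (%) taken relative to ligand-alone and DMSO-alone wells.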

[8] = tested on: Plasma; assay: Free plasma concentration in DIO-F344/Jcl rat at 10 mg/kg, po; format: ADME, organism-based; conditions: in vivo
Outline: (§5)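 Trough plasma concentration taken in the 2-week repeated oral dosing study in DIO-F344 rats. Unbound concentration obtained from total concentration and the unbound fraction in DIO rat plasma.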

[9] = AUC( 0 to 8 hrs) Sprague-Dawley rat plasma at 1 mg/kg, po administered through cassette dosing by LC/MS/MS analysis; format: ADME, organism-based; parameters: dose 1 mg/kg, time < 8 hr, route oral
Outline: (§6)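 Male SD rats (eight weeks old), fed, cassette-dosed iv at 0.1 mg/kg or orally at 1 mg/kg as a suspension in 0.5% methylcellulose; n = 3. Plasma obtained by centrifugation of blood, deproteinized with acetonitrile, and measured by LC/MS/MS. AUC covers 0–8 h. Bioavailability, total clearance and Vss are derived from the iv and po data.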

[10] = tested on: Rattus norvegicus; assay: Trough plasma concentration in DIO-F344/Jcl rat at 10 mg/kg, po; format: ADME, organism-based; conditions: in vivo, read-out: Cmin; outline: as §5
[11] = tested on: Rattus norvegicus; assay: Anorectic effect in DIO-F344/Jcl rat assessed as cumulative food intake at 10 mg/kg, po dosed for 2 weeks and measured every 2 or 3 days relative to vehicle control; format: functional; outline: as §3
[12] = Volume of distribution in steady state in Sprague-Dawley rat plasma at 0.1 mg/kg, iv administered through cassette dosing by LC/MS/MS analysis; format: ADME, organism-based; conditions: read-out: Vdss; outline: as §6
[13] = tested on: Mus musculus; assay: Anorectic effect in MCHR1-deficient mouse assessed as reduction in food intake at 10 and 30 mg/kg, po dosed for 3 days; format: functional, organism-based
Outline: (§7)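 Male MCHR1-deficient and wild-type littermate mice, 27 weeks old, on high-fat diet from 7 weeks of age, housed individually and acclimated to tap-water dosing. Grouped by food intake from day −4 to day −1 and by day −1 body weight. Dosed orally once daily for 3 days in 0.5% methylcellulose at 10 mL/kg; n = 6. Body weight change and cumulative food intake measured over the 3 days.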

[14] = Total clearance in Sprague-Dawley rat plasma at 0.1 mg/kg, iv administered through cassette dosing by LC/MS/MS analysis; format: ADME, organism-based; outline: as §6
[15] = biological target: CYP3A4 (Homo sapiens, UniProt P08684); assay: Time dependent inhibition of CYP3A4 in human liver microsomes assessed as conversion of testosterone to 6beta-hydroxytestosterone by measuring remaining activity at 30 uM by UPLC analysis in presence of NADPH generating system; format: ADME; conditions: read-out: Activity
Sequence of CYP3A4 (P08684 whole entry): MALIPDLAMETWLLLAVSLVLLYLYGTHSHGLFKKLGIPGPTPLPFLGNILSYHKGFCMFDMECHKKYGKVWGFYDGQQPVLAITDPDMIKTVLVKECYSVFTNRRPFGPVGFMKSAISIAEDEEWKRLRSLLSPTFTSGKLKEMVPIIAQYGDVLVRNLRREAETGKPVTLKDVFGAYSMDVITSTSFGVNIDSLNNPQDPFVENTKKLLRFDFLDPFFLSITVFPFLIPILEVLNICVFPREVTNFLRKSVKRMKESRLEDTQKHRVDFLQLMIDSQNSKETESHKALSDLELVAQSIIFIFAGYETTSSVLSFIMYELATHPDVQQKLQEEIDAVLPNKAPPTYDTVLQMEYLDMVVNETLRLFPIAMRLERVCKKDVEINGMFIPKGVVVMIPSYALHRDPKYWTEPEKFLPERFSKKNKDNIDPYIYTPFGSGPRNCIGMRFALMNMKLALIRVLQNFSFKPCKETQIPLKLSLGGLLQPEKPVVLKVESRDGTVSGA
Outline: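 Single-point assay: test compound at 30 µM preincubated with human liver microsomes at 37 °C in phosphate buffer pH 7.4 with an NADPH-generating system. Residual CYP3A4 activity then measured as testosterone 6β-hydroxylation by UPLC. Percent remaining = activity with preincubation (% of DMSO control) over activity without preincubation; n = 2.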

[16] = tested on: Rattus norvegicus; assay: Antiobesity activity in DIO-F344/Jcl rat assessed as reduction in body weight at 3 mg/kg, po dosed for 2 weeks and measured every 2 or 3 days relative to vehicle control; format: functional; parameters: scale not given: the % may be the effect or the level left; outline: as §3
[17] = tested on: Mus musculus; assay: Antiobesity activity in wild-type litter mate mouse assessed as reduction in body weight at 10 and 30 mg/kg, po dosed for 3 days; format: functional, organism-based; outline: as §7
[18] = tested on: Rattus norvegicus; assay: Anorectic effect in DIO-F344/Jcl rat assessed as cumulative food intake at 3 mg/kg, po dosed for 2 weeks and measured every 2 or 3 days relative to vehicle control; format: functional; outline: as §3
[19] = tested on: Rattus norvegicus; assay: Anorectic effect in orally dosed DIO-F344/Jcl rat assessed as inhibition of food intake administered 2 hrs before onset of dark period for 2 days; format: functional, organism-based; outline: as §4
[20] = Solubility of compound at pH 6.8; format: physicochemical; conditions: buffer
[21] = Tmax in Sprague-Dawley rat plasma at 1 mg/kg, po administered through cassette dosing by LC/MS/MS analysis; format: ADME, organism-based; outline: as §6
[22] = tested on: Rattus norvegicus; assay: Anorectic effect in DIO-F344/Jcl rat assessed as inhibition of food intake at 3 mg/kg, po administered 2 hrs before onset of dark period for 2 days; format: functional; parameters: scale not given: the % may be the effect or the level left; outline: as §4
[23] = tested on: Mus musculus; assay: Antiobesity activity in MCHR1-deficient mouse assessed as reduction in body weight at 10 and 30 mg/kg, po dosed for 3 days; format: functional, organism-based; outline: as §7
[24] = Ratio of drug level in brain to plasma in po dosed DIO-F344/Jcl rat; format: ADME, organism-based; conditions: brain and plasma, read-out: BPR
[25] = tested on: Brain; assay: Drug uptake in po dosed DIO-F344/Jcl rat brain; format: ADME, organism-based; conditions: in vivo
[26] = Oral bioavailability in Sprague-Dawley rat plasma at 1 mg/kg administered through cassette dosing by LC/MS/MS analysis; format: ADME, organism-based; outline: as §6
[27] = Cmax in Sprague-Dawley rat at 1 mg/kg, po administered through cassette dosing by LC/MS/MS analysis; format: ADME, organism-based; parameters: dose 1 mg/kg, route oral; conditions: in vivo; outline: as §6
[28] = Fraction unbound in po dosed DIO-F344/Jcl rat plasma; format: ADME, organism-based

What does the source list for Cn1c(C2CCCC2)nc2ccc(-n3ccc(OCc4ccc(F)cc4)cc3=O)cc21?
IC50 [1]: 460 nM; IC50 [2]: 600 nM

Which results are given for Cn1c(C2CCC2)nc2ccc(-n3ccc(OCc4ccc(F)cc4)cc3=O)cc21?
IC50 [1]: 210 nM; IC50 [2]: 240 nM

Which Activity [3] does the source give for CC(C)CC(N(C)C)C1(c2ccc(Cl)cc2)CCC1 (stereo not drawn) [SIBUTRAMINE] here?
Its Activity is 18.7%.

And the Activity [4]?
Its Activity is 3.1%.

What does the source list for Cn1c(C2CC2)nc2ccc(-n3ccc(OCc4ccc(Cl)s4)cc3=O)cc21?
IC50 [1]: 11 nM; Activity [5]: 4.1%; Activity [6]: 36.5%; IC50 [7]: 24 nM; IC50 [2]: 19 nM; Cp(f) [8]: 15.8 nM; AUC(0-t) at 8 h [9]: 515 ng·h/mL; concentration [10]: 790 nM; Activity [11]: 20.9%; Vd [12]: 0.92 L/kg; Activity [13]: Dose-dependent effect; clearance [14]: 7.5 mL/min/kg; activity at 30 µM [15]: 83%; Activity [16]: 2.2%; Activity [17]: Dose-dependent effect; Activity [18]: 11.6%; Activity [19]: Dose-dependent effect; solubility [20]: 2.3 µg/mL (≈ 5.58 µM); Tmax [21]: 1 h; Activity [22]: 11.6%; Activity [23]: inactive; Kp [24]: 0.5; Drug uptake [25]: Active; bioavailability [26]: 23%; Cmax [27]: 165 ng/mL; fraction unbound [28]: 0.02

With CCc1nc2ccc(-n3ccc(OCc4ccc(F)cc4)cc3=O)cc2n1C as the molecule, how does the IC50 [1] read?
The IC50 was 38 nM.

What about the IC50 [2] of the same molecule?
The IC50 was 48 nM.

For Cn1c(C2CC2)nc2ccc(-n3ccc(OCc4ccsc4)cc3=O)cc21, which IC50 [1] is on record?
Its IC50 is 29 nM.

And the IC50 [2]?
Its IC50 is 28 nM.

And the activity at 30 µM [15]?
The activity at 30 µM was 74%.

With Cc1c(C2CC2)nc2ccc(-n3ccc(OCc4ccc(Cl)cc4)cc3=O)nn12 as the molecule, how does the IC50 [2] read?
Its IC50 is 380 nM.

For Cn1c(C2CC2)nc2ccc(-n3ccc(OCc4ccccc4Cl)cc3=O)cc21, which IC50 [1] is on record?
Its IC50 is 140 nM.

And the IC50 [2]?
Its IC50 is 160 nM.

For CCCc1nc2ccc(-n3ccc(OCc4ccc(F)cc4)cc3=O)cc2n1C, which IC50 [1] is on record?
Its IC50 is 39 nM.

What about the IC50 [2] of the same molecule?
Its IC50 is 34 nM.

Which IC50 [1] does the source give for Cn1c(C2CC2)nc2ccc(-n3ccc(OCc4ccc(F)cc4)cc3=O)cc21 here?
The IC50 was 28 nM.

What about the IC50 [2] of the same molecule?
The IC50 was 40 nM.

For Cn1c(C2CC2)nc2ccc(-n3ccc(OCc4ccc(Cl)cc4)cc3=O)cc21, which IC50 [1] is on record?
The IC50 was 21 nM.

And the IC50 [2]?
Its IC50 is 35 nM.

For CCn1c(C2CC2)nc2ccc(-n3ccc(OCc4ccc(Cl)cc4)cc3=O)cc21, which IC50 [1] is on record?
The IC50 was 34 nM.

And the IC50 [2]?
Its IC50 is 37 nM.

With Cn1c(C2CC2)nc2ccc(-n3ccc(OCc4cc(Cl)cs4)cc3=O)cc21 as the molecule, how does the IC50 [1] read?
Its IC50 is 18 nM.

What about the IC50 [2] of the same molecule?
The IC50 was 17 nM.

What about the activity at 30 µM [15] of the same molecule?
Its activity at 30 µM is 25%.

For Cc1nc2ccc(-n3ccc(OCc4ccc(F)cc4)cc3=O)cc2n1C, which IC50 [1] is on record?
The IC50 was 65 nM.

And the IC50 [2]?
Its IC50 is 77 nM.
